inhibition, IC50 and inhibition in vivo data for 34 compounds are collected here from ChEMBL document CHEMBL1127023, “Nonpeptide angiotensin II receptor antagonists. Synthesis and biological activity of benzimidazoles” (J Med Chem, 1993).

Molecules are shown by their SMILES. Bounds are passed on as bounds.

The target of experiment [1] is Angiotensin II receptor (Rattus norvegicus) (UniProt P29089+P25095+P35351). Put plainly: In vivo inhibition of angiotensin II (0.1 ug/kg) induced increase in blood pressure in conscious male rat at 3 mg/kg for 3h/7h. Type of experiment: functional, organism-based. Also on record: dose 3 mg/kg. In short, it runs like this:
(§1)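 Conscious male Jcl:Sprague-Dawley rats (300–400 g), femoral artery and vein cannulated under pentobarbital the day before. AII 100 ng/kg iv was given twice as control. Compound was dosed orally as a gum arabic suspension, then AII challenges were repeated. Pressor-response inhibition was read at 3 and 7 h after dosing, from duplicate experiments.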

The nature of experiment [2]: In vitro for inhibition of specific binding of [125I]-angiotensin II (0.2 nM) to bovine adrenal cortex.
Experiment [3] deals with Rattus norvegicus. Put plainly: In vivo for inhibition of the Angiotensin II (0.1 ug/kg) induced increase in blood pressure in conscious male rat at 30 mg/kg for 3h/7h. The class given is functional. In short, it runs like this:
as §1

Experiment [4] is described as follows: In vitro for inhibition of specific binding of [125I]-angiotensin II (0.02 nM) to bovine adrenal cortex. The class given is tissue-based, Bos taurus.
Experiment [5] relates to Rattus norvegicus. Put plainly: In vivo for inhibition of the Angiotensin II (0.1 ug/kg) induced increase in blood pressure in conscious male rat at 10 mg/kg for 0.5h/1h. Type of experiment: functional.
For experiment [6], the system named is Rattus norvegicus. Put plainly: In vivo for inhibition of the Angiotensin II (0.1 ug/kg) induced increase in blood pressure in conscious male rat at 100 mg/kg for 3h/7h. The class given is functional. A digest of the protocol: as §1
For experiment [7], the system named is Rattus norvegicus. Put plainly: In vivo inhibition of angiotensin II (0.1 ug/kg) induced increase in blood pressure in conscious male rat at 10 mg/kg for 3h/7h. The class given is functional. A digest of the protocol:
as §1

Experiment [8] has as its system Rattus norvegicus. Put plainly: In vivo inhibition of angiotensin II (0.1 ug/kg)-induced increase in blood pressure in conscious male rat at 10 mg/kg for 3h/7h. Type of experiment: functional. A digest of the protocol: as §1

In the case of `CCCCc1nc2cc(C(=O)O)ccc2n1Cc1ccc(-c2ccccc2-c2nn[nH]n2)cc1`, the inhibition in experiment [1] came to 7%. This compound gave an IC50 in experiment [2] of 5500 nM.
In the case of `CCCCc1nc2cccc(O)c2n1Cc1ccc(-c2ccccc2-c2nn[nH]n2)cc1`, in experiment [1], the inhibition turned out to be 2%. For the same compound, in the experiment with Rattus norvegicus [3], the inhibition in vivo at 30 mg/kg came to 56%. The compound further yielded a 50% inhibitory concentration (IC50) in experiment [2] of 1100 nM.
On to `CCCCc1nc2cccc(C(=O)O)c2n1Cc1ccc(-c2ccccc2-c2nnnn2C)cc1`, for which the inhibition in experiment [1] worked out at 77%. In experiment [2], this compound gave an IC50 of 3400 nM.
With `CCCCc1nc2ccc(C)c(C(=O)OCC)c2n1Cc1ccc(-c2ccccc2-c2nn[nH]n2)cc1`, the inhibition in experiment [1] turned out to be 13%. The inhibition in vivo at 30 mg/kg with Rattus norvegicus [3] came to 100%. Besides, the IC50 in experiment [4] is 910 nM.
In the case of `CCCCc1nc2cccc(C(=O)O)c2n1Cc1ccc(-c2ccccc2C(=O)O)cc1`, the inhibition in experiment [1] came out at 2%. The inhibition in vivo at 30 mg/kg with Rattus norvegicus [3] was 46%. For the same compound, the IC50 in experiment [2] stood at 660 nM.
As to `CCCCc1nc2cc(C)cc(C(=O)O)c2n1Cc1ccc(-c2ccccc2-c2nn[nH]n2)cc1`, the inhibition in experiment [1] was 80%. For the same compound, in experiment [2], the 50% inhibitory concentration (IC50) was 1300 nM.
As to `CCCCc1nc2cccc(COC)c2n1Cc1ccc(-c2ccccc2-c2nn[nH]n2)cc1`, the inhibition in experiment [1] was 54%. The same compound displayed an IC50 in experiment [2] of 600 nM.
With `CCCCc1nc2cc(Cl)cc(C(=O)O)c2n1Cc1ccc(-c2ccccc2-c2nn[nH]n2)cc1`, in experiment [1], the inhibition was 23%.
`CCCCc1nc2cc(OC)ccc2n1Cc1ccc(-c2ccccc2-c2nn[nH]n2)cc1`: in the experiment with Rattus norvegicus [5], the inhibition in vivo at 10 mg/kg came to 60%. Moreover, the inhibition in vivo at 100 mg/kg in the experiment on Rattus norvegicus [6] came to 84%. In experiment [2], this compound had an IC50 of 910 nM.
Regarding `CCCCc1nc2ccc(C)c(C(=O)O)c2n1Cc1ccc(-c2ccccc2-c2nn[nH]n2)cc1`, the inhibition in experiment [1] came out at 40%. Also, the IC50 in experiment [2] was 340 nM.
With `CCCCc1nc2c(C(=O)O)cccc2n1Cc1ccc(-c2ccccc2-c2nn[nH]n2)cc1`, in the experiment with Rattus norvegicus [7], the inhibition in vivo at 10 mg/kg amounted to 19%. In experiment [2], this compound gave an IC50 greater than 10000 nM.
Take `CCCCc1nc2cccc(CO)c2n1Cc1ccc(-c2ccccc2-c2nn[nH]n2)cc1`: the inhibition in experiment [1] is 16%. The inhibition in vivo at 30 mg/kg in the experiment with Rattus norvegicus [3] was 41%. Moreover, the half-maximal inhibitory concentration (IC50) in experiment [2] was 450 nM.
Consider `CCCCc1nc2cccc(C)c2n1Cc1ccc(-c2ccccc2-c2nn[nH]n2)cc1`, for which the inhibition in experiment [1] worked out at 8%. The IC50 in experiment [2] is 330 nM.
The matching figures for `CCCCc1nc2cccc(C(=O)OCC)c2n1Cc1ccc(-c2ccccc2-c2nn[nH]n2)cc1`: 51% and 1400 nM.
Turning to `CCCCc1nc2ccc(Cl)cc2n1Cc1ccc(-c2ccccc2-c2nn[nH]n2)cc1`, the inhibition in vivo at 10 mg/kg with Rattus norvegicus [5] was 23%. Also, in the experiment with Rattus norvegicus [3], the inhibition in vivo at 30 mg/kg was 18%. The same compound registered an IC50 in experiment [2] of 3100 nM.
On to `CCCCc1nc2cccc(CC(=O)OCC)c2n1Cc1ccc(-c2ccccc2-c2nn[nH]n2)cc1`, for which the inhibition in experiment [1] is 24%. In addition, the inhibition in vivo at 30 mg/kg in the experiment on Rattus norvegicus [3] was 82%. The same compound yielded a 50% inhibitory concentration (IC50) in experiment [2] of 250 nM.
Take `CCCCc1nc2cc(C(=O)OC)ccc2n1Cc1ccc(-c2ccccc2-c2nn[nH]n2)cc1`: the inhibition in vivo at 100 mg/kg with Rattus norvegicus [6] is -13%. This compound also came in with an IC50 in experiment [2] of 740 nM.
For `CCCCc1nc2cc(C)cc(C(=O)OC)c2n1Cc1ccc(-c2ccccc2-c2nn[nH]n2)cc1`, the inhibition in experiment [1] is 41%. The same compound returned an IC50 in experiment [2] of 870 nM.
Turning to `CCCCc1nc2cccc(C(=O)O)c2n1Cc1ccc(-c2ccccc2-c2nn[nH]n2)cc1`, the inhibition in experiment [1] is 91%. This compound also showed an IC50 in experiment [2] of 550 nM.
Turning to `CCCCc1nc2ccccc2n1Cc1ccc(-c2ccccc2-c2nn[nH]n2)cc1`, the figures for the inhibition in vivo at 10 mg/kg with Rattus norvegicus [5] and in the experiment on Rattus norvegicus [8] were 52% and 13%, respectively. For the same compound, the inhibition in vivo at 30 mg/kg with Rattus norvegicus [3] amounted to 18%. Also, the IC50 in experiment [2] was 900 nM.
Consider `CCCCc1nc2ccc(C(=O)OC)cc2n1Cc1ccc(-c2ccccc2-c2nn[nH]n2)cc1`, for which the inhibition in vivo at 30 mg/kg in the experiment on Rattus norvegicus [3] came out at 0%. In experiment [2], this compound returned an IC50 of 440 nM.
On to `CCCCc1nc2c(C(=O)OC)cccc2n1Cc1ccc(-c2ccccc2-c2nn[nH]n2)cc1`, for which the inhibition in vivo at 30 mg/kg in the experiment on Rattus norvegicus [3] turned out to be 9%. Moreover, the IC50 in experiment [2] turned out to be 7200 nM.
Regarding `CCCCc1nc2cccc(CN(C)C)c2n1Cc1ccc(-c2ccccc2-c2nn[nH]n2)cc1`, the inhibition in experiment [1] amounted to 12%. The same compound came in with an IC50 in experiment [2] of 2400 nM.
As to `CCCCc1nc2ccccc2n1Cc1ccc(-c2ccccc2C(=O)O)cc1`, the inhibition in vivo at 10 mg/kg in the experiment on Rattus norvegicus [5] came to 20%. Moreover, the inhibition in vivo at 100 mg/kg with Rattus norvegicus [6] stood at 45%. This compound also had an IC50 in experiment [2] of 1100 nM.
Take `CCCCOC(=O)c1cccc2nc(CCCC)n(Cc3ccc(-c4ccccc4-c4nn[nH]n4)cc3)c12`: the inhibition in experiment [1] stood at 9%. Also, in the experiment with Rattus norvegicus [3], the inhibition in vivo at 30 mg/kg was 78%. In experiment [2], the half-maximal inhibitory concentration (IC50) is 1200 nM.
As to `CCCCc1nc2cccc(OC)c2n1Cc1ccc(-c2ccccc2-c2nn[nH]n2)cc1`, in experiment [1], the inhibition was -6%. In addition, the IC50 in experiment [2] was 2800 nM.
Regarding `CCCCc1nc2cc(Cl)cc(C(=O)OC)c2n1Cc1ccc(-c2ccccc2-c2nn[nH]n2)cc1`, the inhibition in experiment [1] is 57%. For the same compound, the IC50 in experiment [2] came out at 440 nM.
As for `CCCCc1nc2cccc(C(=O)OC)c2n1Cc1ccc(-c2ccccc2-c2nn[nH]n2)cc1`, the inhibition in experiment [1] stood at 78%. The compound further had an IC50 in experiment [2] of 320 nM.
For the compound `CCCCc1nc2cccc(C(=O)NC(C)C)c2n1Cc1ccc(-c2ccccc2-c2nn[nH]n2)cc1`, the IC50 in experiment [2] amounted to 540 nM.
With `CCCCc1nc2cc(Cl)ccc2n1Cc1ccc(-c2ccccc2-c2nn[nH]n2)cc1`, the inhibition in vivo at 10 mg/kg with Rattus norvegicus [5] worked out at 45%. In addition, in the experiment with Rattus norvegicus [3], the inhibition in vivo at 30 mg/kg was -8%. This compound returned an IC50 in experiment [2] of 1500 nM.
As for `CCCCc1nc2cccc(CC(=O)O)c2n1Cc1ccc(-c2ccccc2-c2nn[nH]n2)cc1`, the half-maximal inhibitory concentration (IC50) in experiment [2] was 2600 nM.
Turning to `CCCCc1nc2c(C(N)=O)cccc2n1Cc1ccc(-c2ccccc2-c2nn[nH]n2)cc1`, the inhibition in vivo at 30 mg/kg with Rattus norvegicus [3] was determined as 28%.
Consider `CCCCc1nc2ccc(C(=O)O)cc2n1Cc1ccc(-c2ccccc2-c2nn[nH]n2)cc1`, for which the inhibition in vivo at 30 mg/kg with Rattus norvegicus [3] worked out at 9%. This compound also displayed an IC50 in experiment [2] of 9000 nM.
As for `CCCCc1nc2ccc(OC)cc2n1Cc1ccc(-c2ccccc2-c2nn[nH]n2)cc1`, the inhibition in vivo at 10 mg/kg in the experiment with Rattus norvegicus [5] came to 77%. Further, the inhibition in vivo at 100 mg/kg in the experiment with Rattus norvegicus [6] stood at 5%. In experiment [2], this compound registered an IC50 of 1100 nM.

For orientation: inhibition means the change of the read-out against control, counted positive when it falls. In general, IC50 refers to the concentration that inhibits the measured activity by half. A low value points to higher potency. Usually inhibition in vivo stands for the change of the read-out against control, counted positive when it falls.
